We go through 5 compounds from ChEMBL document CHEMBL2406939, “Structure, synthesis, and biological activity of a C-20 bisacetylenic alcohol from a marine sponge Callyspongia sp” (J Nat Prod, 2013).

Active and inactive are the calls of the source. No cut-off for these calls is given here.

One may read the IC50 as the concentration needed to halve the response being measured. High values mean weaker potency in that assay, low ones greater potency in that assay.

The nature of test [1]: Antiproliferative activity against temperature-sensitive rat lymphatic endothelial cells assessed as cell viability at 10 uM after 48 hrs by MTS assay. It is filed as functional. The following applies: read-out: Activity. The method, boiled down:
(§1)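 TR-LE cells kept on type I collagen-coated dishes in HuMedia-EB2/EG + 10% FBS at permissive 33 °C. Seeded at 8 × 10^3 cells/well in DMEM + 10% FBS on collagen I-coated plates. Allowed 3 h to adhere, then exposed to compounds (final 0.1–100 μM) for 48 h. Viability by MTS assay. Final DMSO ≤0.5% (v/v).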

Test [2] is described as follows: Antiproliferative activity against temperature-sensitive rat lymphatic endothelial cells after 48 hrs by MTS assay. The note with it: Endothelial cell. On the technique in general: Formazan colour is commonly taken as a measure of viable cells.
The next test deals with HeLa. The test can be described thus: Antiproliferative activity against human HeLa cells after 48 hrs by MTS assay. It is filed as functional, cell-based. The method, boiled down:
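HeLa cells grown in EMEM + 10% FBS at 37 °C, 5% CO2. Seeded at 3 × 10^3 cells/well in EMEM + 10% FBS, incubated 24 h, then exposed to compounds for 48 h. Viability read by MTS assay. Final DMSO ≤0.5% (v/v). IC50 from viability.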

A further test relates to Endothelial cell. Briefly: Antiproliferative activity against temperature-sensitive rat lymphatic endothelial cells assessed as cell viability at 100 uM after 48 hrs by MTS assay. The test is classed as functional, cell-based. The method, boiled down: as §1

As to `C#CC(=O)/C=C/CCCCCCCCCC/C=C/C(O)C#C` (stereo unspecified), the viability at 10 µM in test [1] stood at 78%.
Consider `CC[C@]1(O)C[C@H]2CN(CCc3c([nH]c4ccccc34)[C@@](C(=O)OC)(c3cc4c(cc3OC)N(C=O)[C@H]3[C@@](O)(C(=O)OC)[C@H](OC(C)=O)[C@]5(CC)C=CCN6CC[C@]43[C@@H]65)C2)C1` [VINCRISTINE], for which the IC50 worked out at 80 nM in test [2] and 4.3 nM with HeLa.
On to `C#CC(O)/C=C/CCCCCC` (stereo unspecified), for which, in the test with Endothelial cell, the outcome was inactive.
Regarding `CC(=O)O[C@H]1C(=O)[C@@]2(C)[C@H]([C@H](OC(=O)c3ccccc3)[C@]3(O)C[C@H](OC(=O)[C@H](O)[C@@H](NC(=O)c4ccccc4)c4ccccc4)C(C)=C1C3(C)C)[C@]1(OC(C)=O)CO[C@@H]1C[C@@H]2O` [PACLITAXEL], half-maximal inhibition in the test with HeLa (IC50) required 1.7 nM.
Turning to `C#CC(=O)/C=C/CCCCCC`, the result with Endothelial cell was inactive.
